Data taken from ChEMBL document CHEMBL1687792, “vanM, a new glycopeptide resistance gene cluster found in Enterococcus faecium” (2010).
In brackets after ≈: the same amount, converted by molar mass. Activity calls are given as the source filed them. The rule behind the calls is not given here.

How the values were obtained:
Enterococcus faecium [1] = experiment: Antimicrobial activity against glycopeptide-resistant Enterococcus faecium isolate HS07261 harboring MLST sequence type ST78 and pulsotype D expressing vanM gene cluster isolated from urine of patient by Etest
Enterococcus faecium [2] = experiment: Antimicrobial activity against rifampin-, fusidic acid-resistant Enterococcus faecium BM-4105 by Etest; assay type: functional
Outline: (§1)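 MIC by Etest on Mueller-Hinton agar, run per manufacturer's instructions and interpreted by CLSI recommendations. Same method for donor, recipient (BM4105RF, Fusr Rifr) and transconjugants. Transconjugants came from filter mating and were selected on BHI agar with rifampin (100 μg/ml) or fusidic acid (10 μg/ml) plus vancomycin (10 μg/ml).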

Enterococcus faecium [3] = experiment: Antimicrobial activity against glycopeptide-resistant Enterococcus faecium isolate HS0649 harboring MLST sequence type ST17 and pulsotype B expressing vanA gene cluster isolated from exudate of patient by Etest
Enterococcus faecium [4] = experiment: Antimicrobial activity against glycopeptide-resistant Enterococcus faecium isolate HS08257 harboring MLST sequence type ST341 and pulsotype F expressing vanM gene cluster isolated from urine of patient by Etest
Enterococcus faecium [5] = experiment: Antimicrobial activity against glycopeptide-resistant Enterococcus faecium isolate HS0661 harboring MLST sequence type ST78 and pulsotype C expressing vanM gene cluster isolated from exudate of patient by Etest
Enterococcus faecium [6] = experiment: Antimicrobial activity against Enterococcus faecium BM-0661 transconjugant by Etest; assay type: functional
Outline: as §1

Enterococcus faecium [7] = experiment: Antimicrobial activity against glycopeptide-resistant Enterococcus faecium isolate HS0761 harboring MLST sequence type ST78 and pulsotype C expressing vanM gene cluster isolated from urine of patient by Etest
Enterococcus faecium [8] = experiment: Antimicrobial activity against glycopeptide-resistant Enterococcus faecium isolate HS08369 harboring MLST sequence type ST18 and pulsotype G expressing vanM gene cluster isolated from urine of patient by Etest
Enterococcus faecium [9] = experiment: Antimicrobial activity against glycopeptide-resistant Enterococcus faecium isolate HS05417 harboring MLST sequence type ST17 and pulsotype A expressing vanA gene cluster isolated from urine of patient by Etest
Enterococcus faecium [10] = experiment: Antimicrobial activity against glycopeptide-resistant Enterococcus faecium isolate HS05446 harboring MLST sequence type ST17 and pulsotype B expressing vanA gene cluster isolated from urine of patient by Etest
Enterococcus faecium [11] = experiment: Antimicrobial activity against glycopeptide-resistant Enterococcus faecium isolate HS06188 harboring MLST sequence type ST78 and pulsotype A expressing vanA gene cluster isolated from urine of patient by Etest
Enterococcus faecium [12] = experiment: Antimicrobial activity against glycopeptide-resistant Enterococcus faecium isolate HS0847 harboring MLST sequence type ST78 and pulsotype E expressing vanM gene cluster isolated from urine of patient by Etest
Enterococcus faecalis = experiment: Induction of VanM gene cluster in glycopeptide-resistant Enterococcus […] isolate HS0661 harboring MLST sequence type ST78 and pulsotype C expressing vanM gene cluster isolated from exudate of patient assessed as UDP-MurNAc-tetrapeptide-D-lactate at 50 ug/mL by LC-MS method; assay type: functional, organism-based
Outline: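 Efm-HS0661 was grown in BHI broth to OD650 0.4, then exposed to glycopeptide at 50 μg/ml for a further 120 min. Peptidoglycan precursors were extracted and separated on a C18 column at 30 μl/min using a linear gradient over 18 min. Eluent A was 10 mM ammonium acetate, pH 5; eluent B was 2% acetonitrile in the same buffer. Precursors were identified by MS from fragments at m/z 562 and 747.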

C[C@H]1c2cccc(O)c2C(=O)C2=C(O)[C@]3(O)C(=O)C(C(N)=O)=C(O)[C@@H](N(C)C)[C@@H]3[C@@H](O)[C@@H]21.O [DOXYCYCLINE]
MIC (Enterococcus faecium [1]): 0.19 mg/L
MIC (Enterococcus faecium [2]): 0.094 mg/L
MIC (Enterococcus faecium [3]): 6 mg/L
MIC (Enterococcus faecium [4]): 0.19 mg/L
MIC (Enterococcus faecium [5]): 0.125 mg/L
MIC (Enterococcus faecium [6]): 0.094 mg/L
MIC (Enterococcus faecium [7]): 0.125 mg/L
MIC (Enterococcus faecium [8]): 32 mg/L
MIC (Enterococcus faecium [9]): 0.19 mg/L
MIC (Enterococcus faecium [10]): 6 mg/L
MIC (Enterococcus faecium [11]): 0.125 mg/L
MIC (Enterococcus faecium [12]): 0.094 mg/L

CC(=O)NC[C@H]1CN(c2ccc(N3CCOCC3)c(F)c2)C(=O)O1 [LINEZOLID]
MIC (Enterococcus faecium [1]): 1.5 mg/L (≈ 4.45 µM)
MIC (Enterococcus faecium [2]): 1.5 mg/L (≈ 4.45 µM)
MIC (Enterococcus faecium [3]): 1.5 mg/L (≈ 4.45 µM)
MIC (Enterococcus faecium [5]): 1.5 mg/L (≈ 4.45 µM)
MIC (Enterococcus faecium [6]): 1 mg/L (≈ 2.96 µM)
MIC (Enterococcus faecium [7]): 1.5 mg/L (≈ 4.45 µM)
MIC (Enterococcus faecium [9]): 1.5 mg/L (≈ 4.45 µM)
MIC (Enterococcus faecium [10]): 1.5 mg/L (≈ 4.45 µM)
MIC (Enterococcus faecium [11]): 1.5 mg/L (≈ 4.45 µM)

O=C1CN(/N=C/c2ccc([N+](=O)[O-])o2)C(=O)N1 [NITROFURANTOIN]
MIC (Enterococcus faecium [1]): 128 mg/L (≈ 537 µM)
MIC (Enterococcus faecium [2]): 16 mg/L (≈ 67.2 µM)
MIC (Enterococcus faecium [3]): > 512 mg/L
MIC (Enterococcus faecium [4]): 196 mg/L (≈ 823 µM)
MIC (Enterococcus faecium [5]): 64 mg/L (≈ 269 µM)
MIC (Enterococcus faecium [6]): 16 mg/L (≈ 67.2 µM)
MIC (Enterococcus faecium [7]): 64 mg/L (≈ 269 µM)
MIC (Enterococcus faecium [8]): 32 mg/L (≈ 134 µM)
MIC (Enterococcus faecium [9]): 128 mg/L (≈ 537 µM)
MIC (Enterococcus faecium [10]): 16 mg/L (≈ 67.2 µM)
MIC (Enterococcus faecium [11]): 128 mg/L (≈ 537 µM)
MIC (Enterococcus faecium [12]): 64 mg/L (≈ 269 µM)

CO[C@H]1/C=C/O[C@@]2(C)Oc3c(C)c(O)c4c(O)c(c(/C=N/N5CCN(C)CC5)c(O)c4c3C2=O)NC(=O)/C(C)=C\C=C\[C@H](C)[C@H](O)[C@@H](C)[C@@H](O)[C@@H](C)[C@H](OC(C)=O)[C@@H]1C [RIFAMPIN]
MIC (Enterococcus faecium [1]): > 32 mg/L
MIC (Enterococcus faecium [2]): > 32 mg/L
MIC (Enterococcus faecium [3]): 4 mg/L (≈ 4.86 µM)
MIC (Enterococcus faecium [4]): 8 mg/L (≈ 9.72 µM)
MIC (Enterococcus faecium [5]): 4 mg/L (≈ 4.86 µM)
MIC (Enterococcus faecium [6]): > 32 mg/L
MIC (Enterococcus faecium [7]): 3 mg/L (≈ 3.65 µM)
MIC (Enterococcus faecium [8]): 16 mg/L (≈ 19.4 µM)
MIC (Enterococcus faecium [9]): 0.25 mg/L (≈ 0.304 µM)
MIC (Enterococcus faecium [10]): 4 mg/L (≈ 4.86 µM)
MIC (Enterococcus faecium [11]): 0.19 mg/L (≈ 0.231 µM)
MIC (Enterococcus faecium [12]): > 32 mg/L

CN[C@H](CC(C)C)C(=O)N[C@H]1C(=O)N[C@@H](CC(N)=O)C(=O)N[C@H]2C(=O)N[C@H]3C(=O)N[C@H](C(=O)N[C@H](C(=O)O)c4cc(O)cc(O)c4-c4cc3ccc4O)[C@H](O)c3ccc(c(Cl)c3)Oc3cc2cc(c3O[C@@H]2O[C@H](CO)[C@@H](O)[C@H](O)[C@H]2O[C@H]2C[C@](C)(N)[C@H](O)[C@H](C)O2)Oc2ccc(cc2Cl)[C@H]1O [VANCOMYCIN]
MIC (Enterococcus faecium [1]): > 256 mg/L
MIC (Enterococcus faecium [2]): 0.75 mg/L (≈ 0.518 µM)
MIC (Enterococcus faecium [3]): > 256 mg/L
Activity (Enterococcus faecalis): Active
MIC (Enterococcus faecium [4]): > 256 mg/L
MIC (Enterococcus faecium [5]): > 256 mg/L
MIC (Enterococcus faecium [6]): > 256 mg/L
MIC (Enterococcus faecium [7]): > 256 mg/L
MIC (Enterococcus faecium [8]): > 256 mg/L
MIC (Enterococcus faecium [9]): > 256 mg/L
MIC (Enterococcus faecium [10]): > 256 mg/L
MIC (Enterococcus faecium [11]): > 256 mg/L
MIC (Enterococcus faecium [12]): > 256 mg/L
